In ChEMBL document CHEMBL1208674, “Synthesis and anti-mycobacterial evaluation of some pyrazine-2-carboxylic acid hydrazide derivatives” (Eur J Med Chem, 2010):
≈ marks a conversion by molar mass, not a printed value.

Columns and labels:
[1] = tested on: Mycobacterium tuberculosis; assay: Antimycobacterial activity against Mycobacterium tuberculosis H37Rv by microplate Alamar blue assay; assay type: functional, organism-based
Outline: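 M. tuberculosis H37Rv (ATCC 27294) grown in BACTEC 12B medium, broth microdilution read by Alamar Blue (MABA). Ten 2-fold dilutions, typically 100 to 0.19 µg/mL. IC90 = concentration giving 90% fluorescence reduction relative to controls; IC50 at 50%. Both taken from dose-response curve by curve fitting. Run alongside a parallel VERO cytotoxicity assay.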

[2] = Cytotoxicity against african green monkey Vero cells after 72 hrs by Cell titer Glo assay; assay type: cell-based; details: chlorocebus sabaeus
Outline: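 VERO cells exposed to compounds for 72 h, run in parallel with the M. tuberculosis dose-response assay. Viability read by ATP-based luminescence (Cell Titer-Glo). CC50 taken from the dose-response curve by curve fitting.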

| SMILES | IC50 [1] [µg/mL] | IC90 [1] [µg/mL] | CC50 at 72 h [2] [µg/mL] |
| --- | --- | --- | --- |
| COc1cc(/C=N/NC(=O)c2cnccn2)ccc1O | > 100 | > 100 | > 30 |
| Nc1cccc(/C=N/NC(=O)c2cnccn2)c1 | > 100 | > 100 | > 30 |
| COc1ccc(/C(C)=N/NC(=O)c2cnccn2)cc1 | > 100 | > 100 | > 30 |
| C/C(=N\NC(=O)c1cnccn1)c1ccc(Br)cc1 | > 100 | > 100 | > 30 |
| Cc1ccc2nc(Cl)c(/C=N/NC(=O)c3cnccn3)cc2c1 | > 100 | > 100 | > 30 |
| COc1ccc2nc(Cl)c(/C=N/NC(=O)c3cnccn3)cc2c1 | > 100 | > 100 | 5.37 (≈ 15.7 µM) |
| CCNC(=S)NNC(=O)c1cnccn1 | 11.4 (≈ 50.5 µM) | 16.9 (≈ 74.9 µM) | 29.8 (≈ 132 µM) |
| O=C(N/N=C/c1ccccc1O)c1cnccn1 | > 100 | > 100 | 11.4 (≈ 47.2 µM) |
| O=C(N/N=C/c1ccc(Cl)cc1)c1cnccn1 | > 100 | > 100 | > 30 |
| COc1ccc(/C=N/NC(=O)c2cnccn2)cc1 | > 100 | > 100 | > 30 |
| O=C(N/N=C/c1ccc(O)cc1)c1cnccn1 | > 100 | > 100 | > 30 |
| O=C(N/N=C/c1cccc(O)c1)c1cnccn1 | > 100 | > 100 | > 30 |
| NNC(=O)c1cnccn1 [PYRAZINE CARBOXYLIC ACID HYDRAZIDE] | > 100 | > 100 | > 30 |
